High-throughput results from PubChem BioAssay.
CHO parental Ca: counter-screen for OX1R antagonists: effect in parental CHO cells. parental CHO-K1, ATP-induced calcium, Fluo-8 fluorescence. inhibition, % at 5.6 µM. 330,000 tested, 0.63% active. AID 463079;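 active = inhibition above that plate's mean sample inhibition plus 3 SD, cut at about 26% in these data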;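 note: 0% = ATP-challenged DMSO wells and 100% = DMSO wells without ATP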
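Test system: parental CHO cells; detection: calcium-sensitive Fluo-8 fluorescence; evaluation: percent inhibition of calcium signal; also added: ATP as calcium-mobilizing challenge; repeats: one well per compound; control set: ATP-challenged DMSO wells low, unchallenged DMSO wells high; compound: single nominal dose of 5.6 µM per compound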
TAAR1 ag: human TAAR1 agonism | Q96RJ0 | CHO RD-HGA16 TAAR1, Fluo-8 calcium fluorescence; vehicle wells 0%, saturating PEA agonist 100% | activation, % at 3 µM | 360,000 tested, 0.99% active | AID 624467;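 active = activation above the mean activation of all test compounds in the run plus 3 SD, cut at about 38% in these data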
Target sequence (Q96RJ0 whole entry, looked up): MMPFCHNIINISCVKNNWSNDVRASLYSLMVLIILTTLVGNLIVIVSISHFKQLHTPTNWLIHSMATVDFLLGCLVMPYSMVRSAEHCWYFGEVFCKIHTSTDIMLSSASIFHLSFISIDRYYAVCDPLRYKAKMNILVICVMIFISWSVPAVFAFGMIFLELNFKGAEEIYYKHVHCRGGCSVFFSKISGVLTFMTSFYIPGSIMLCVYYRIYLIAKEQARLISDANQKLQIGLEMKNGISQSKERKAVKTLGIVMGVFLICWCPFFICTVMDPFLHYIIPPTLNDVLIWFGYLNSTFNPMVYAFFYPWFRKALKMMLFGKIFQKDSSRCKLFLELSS
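Test system: RD-HGA16 (CHO) cells co-expressing Gα16 and hTAAR1 | Doses: Single dose, 3 µM | Schedule: 17-24 h seeding, 75 min 37 °C dye, 30 min RT | Evaluation: % activation from peak over basal fluorescence ratio, DMSO-to-PEA scaled | Technique: Kinetic Fluo-8 calcium fluorescence | Benchmarks: Low control DMSO, high control PEA (EC100)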
OX1R antag-1: OX1R (human) antagonism. O43613. OX1R-expressing cells, FRET antagonist read-out. inhibition, % at 6.6 µM. 330,000 tested, 1.8% active. AID 485270; in the data active = inhibition mostly above about 38%, no sharp cut-off; inactive = mostly below about 40%;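 note: 0% = agonist challenge alone and 100% = reference antagonist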
GPR7 antag: antagonists of human GPR7 (neuropeptides B/W receptor 1). P48145. 290,000 tested, 1.1% active. inhibition, % at 4.4 µM. AID 1861. GPR7-expressing cells, fluorescence antagonist assay; in the data active = inhibition above about 16%, passing the limit was not always enough;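 note: cells stimulated with the agonist NPW; 0% = agonist with vehicle and 100% = vehicle without agonist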
Target sequence (P48145 whole entry, looked up): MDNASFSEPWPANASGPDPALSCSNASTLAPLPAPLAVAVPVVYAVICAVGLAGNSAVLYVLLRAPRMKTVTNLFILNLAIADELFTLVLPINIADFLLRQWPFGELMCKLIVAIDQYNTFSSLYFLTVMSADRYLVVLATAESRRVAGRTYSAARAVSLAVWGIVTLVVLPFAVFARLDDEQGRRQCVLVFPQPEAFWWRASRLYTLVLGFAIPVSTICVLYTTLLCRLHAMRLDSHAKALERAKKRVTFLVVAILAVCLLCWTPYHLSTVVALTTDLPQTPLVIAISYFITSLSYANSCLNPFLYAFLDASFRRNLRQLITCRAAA
TAAR1 antagonist: human TAAR1 antagonism. Q96RJ0. CHO RD-HGA16 TAAR1, Fluo-8 calcium fluorescence, antagonist. inhibition, % at 3 µM. 360,000 tested, 1.5% active. AID 624466;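 active = inhibition above a per-plate cutoff, the mean inhibition of test compounds on that plate plus 3 SD, cut at about 49% in these data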;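 note: 0% = DMSO plus EC80 beta-PEA response and 100% = DMSO alone without agonist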
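Material: CHO RD-HGA16 cells bearing hTAAR1; compound dosing: one-point dosing, 3 µM nominal final; schedule: dye loading 75 min at 37 °C, then 30 min room temperature; measured by: calcium fluorescence with Fluo-8; control set: vehicle and agonist controls; replication: n of 1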
OX1R antag-2: antagonists of human orexin 1 receptor; O43613; inhibition, % at 5 µM; AID 434989; CHO/OX1R cells, Fluo-8 calcium fluorescence, orexin A; 330,000 tested, 0.43% active;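 active = inhibition above its plate's threshold, mean inhibition of all tested compounds on the plate plus 3 SD, cut at about 37% in these data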;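 note: 0% = orexin A challenge wells and 100% = SB-334867-A antagonist wells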
TAAR1 ag confirm: human TAAR1 agonism, confirmed | shares compounds with TAAR1 ag | CHO RD-HGA16 TAAR1, Fluo-8 calcium fluorescence; scaled: DMSO 0%, maximal phenethylamine 100% | activation, % at 3 µM | 2,400 tested, 82% active;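 active = activation above a cutoff set at the run's mean compound activation plus 3 SD, cut at about 39% in these data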
Ga16 nonsel ag: counter-screen for TAAR1 agonists: nonselective agonists in parental cells | shares compounds with TAAR1 ag | CHO-Ga16 parental, Fluo-8 calcium fluorescence; normalized to maximal ATP response, DMSO zero | activation, % at 3 µM | 2,400 tested, 50% active | AID 651787;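 active = activation above the run cutoff, the mean activation over all tested wells plus 3 SD, cut at about 12% in these data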;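 note: 0% = DMSO wells and 100% = maximal ATP response on the peak over basal ratio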
TAAR1 desensitize: counter-screen for human TAAR1 agonists: agonists that desensitize TAAR1; shares compounds with TAAR1 ag; CHO RD-HGA16 hTAAR1, Fluo-8 calcium, beta-PEA response inhibition; inhibition, % at 3 µM; 2,400 tested, 46% active;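 active = inhibition above the run cutoff, the mean inhibition of all test compounds plus 3 SD, cut at about 49% in these data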;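 note: beta-PEA stimulus applied at its EC80; loss of beta-PEA calcium signal after compound pretreatment read as receptor desensitization; 0% = DMSO with beta-PEA at EC80 and 100% = DMSO alone without agonist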
Ga16 nonsel ant: nonselective Ga16 antagonism, counter-screen. 2,400 tested, 39% active. CHO-Ga16 ATP-induced calcium, Fluo-8 fluorescence. inhibition, % at 3 µM. shares compounds with TAAR1 ag. AID 651952;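 active = inhibition above the plate's mean compound inhibition plus 3 SD, computed per plate, cut at about 22% in these data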;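 note: 0% = EC80 ATP with DMSO and 100% = DMSO wells without ATP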
Numbers without * were called inactive; . = no result shown; ! = not confirmed by another sample. Rows were chosen to be rich in hits. Some 4.5% of all compounds tested hit in one or more screens of this group.

SMILES	CHO parental Ca	TAAR1 ag	OX1R antag-1	GPR7 antag	TAAR1 antagonist	OX1R antag-2	TAAR1 ag confirm	Ga16 nonsel ag	TAAR1 desensitize	Ga16 nonsel ant
N#Cc1c(N)sc2c1CCN(CCc1ccccc1)C2	10	79*	23	-11	44	-8	84*	2	64*	1
O=C(CC1Nc2ccccc2NC1=O)NCCc1ccccc1 (stereo not drawn)	-11	91*	29	4	57*	-12	98*	2	74*	-8
Cc1cc(C)c2c(=O)n(CC(=O)Nc3cccc(Cl)c3C)sc2n1	6	103*	8	20	86*	3	96*	72*	89*	75*
Cc1ccccc1S(=O)(=O)N1CCCc2nc(C)c(C)cc21	.	0	.	.	-28	.	.	.	.	.
COc1ccc(NC(=O)C2CC(=O)NC(Nc3cccc(C)c3)=N2)cc1 (stereo not drawn)	-5	51*	24	-5	8	-5	54*	3	14	8
CC1C/C(=C/c2cccn2C)C(=O)/C(=C/c2cccn2C)C1 (stereo not drawn)	83*	67*	0	-2	76*	111*	40*	45*	51*	65*
CCOC(=O)C1=C(COC(=O)Cc2ccccc2)NC(=O)NC1C (stereo not drawn)	-15	5	1	-7	5	-18	.	.	.	.
COc1ccc(F)cc1-c1cc(NC=O)c2ncc(-c3cccc(C(F)(F)F)c3)n2c1	.	12	.	.	26	.	.	.	.	.
COC(=O)c1ccc2nc(-c3cccc(Br)c3)c(Cc3cccc(F)c3)n2c1	.	-1	.	.	5	.	.	.	.	.
CCN=C1NN=C(c2cc(C)n(CCc3ccccc3)c2C)CS1	.	82*	.	-6	63*	.	101*	4	93*	5
Cc1ccc(NC(=O)c2ccc([N+](=O)[O-])o2)cc1C	-7	4	37	-17	-2	-4	.	.	.	.
COC(=O)c1ccc(N2C(=O)CC(N3CCOCC3)C2=O)cc1 (stereo not drawn)	6	-2	14	-3	8	-13	.	.	.	.
COc1cc(/C=C2\SC(=O)N(CCN)C2=O)ccc1OS(=O)(=O)c1cc(C)ccc1C	.	54*	.	13	-3	.	72*	29*	57*	18
CCN(CC)C(=O)[C@H]1C[C@H](CC(=O)NCCN2CCOCC2)C(=O)N2CCc3c([nH]c4cc(CCC(=O)N(C)C)ccc34)[C@]12C	8	1	1	.	-1	9	.	.	.	.
COc1ccc(CCNCC(O)COc2ccc(OC)cc2C(C)(C)C)cc1 (stereo not drawn)	13	66*	3	18	33	21	96*	14*	70*	16
O=C(COC(=O)c1ccc[n+]([O-])c1)Nc1ccccc1OC(F)F	-5	3	2	.	-12	7	.	.	.	.
COc1cccc(C2NC(=S)N(Cc3ccc(Br)cc3)C(C)=C2C(C)=O)c1 (stereo not drawn)	.	1	.	.	19	.	.	.	.	.
CCOC(=O)c1sc(NC(=O)CSc2nc(C)cc(C)n2)c(C#N)c1C	-10	16	11	-3	35	-11	.	.	.	.
CSc1ncccc1C(=O)N1CCCC(N2CCN(c3ccccc3C)CC2)C1 (stereo not drawn)	.	1	.	.	-25	.	.	.	.	.
COc1ccc(NC(=O)c2cc(S(=O)(=O)N(Cc3ccccc3)c3ccccc3)ccc2Cl)cn1	-5	1	13	-15	28	-11	.	.	.	.
O=C(c1cc(COc2ccc3ncccc3c2)on1)N1CCCC(O)C1 (stereo not drawn)	-3	5	29	-15	-32	-8	.	.	.	.
COC(=O)c1cccc(C(=O)N2CCCC(C(=O)c3cccc(OC(C)C)c3)C2)c1 (stereo not drawn)	-2	53*	15	-3	-4	-7	-2	2	6	6
COc1cc(NC(=O)[C@@H]2CCCN2S(=O)(=O)c2cccc3cccnc23)cc(OC)c1OC	-17	12	28	.	8	-29	.	.	.	.
Cc1cccc(C(=O)NC(=S)NNC(=O)Cc2ccccc2)c1	11	119*	11	-17	64*	1	121*	89*	74*	45*
O=C(Nc1ccccc1)Nc1ccc(Oc2cccnc2)nc1	-4	67*	13	-3	-18	2	90*	12*	80*	20
SMILES	CHO parental Ca	TAAR1 ag	OX1R antag-1	GPR7 antag	TAAR1 antagonist	OX1R antag-2	TAAR1 ag confirm	Ga16 nonsel ag	TAAR1 desensitize	Ga16 nonsel ant
Cc1nn(-c2ccccc2)c2sc(C(=O)NNC(=O)COc3cccc4ccccc34)cc12	-15	4	11	20	15	-29	.	.	.	.
O=C(c1cc(-c2ccccc2)on1)N1CCc2ccccc2C1	-10	48*	17	1	-1	-9	12	3	2	11
O=C(C[n+]1ccc(-c2cc(C(=O)Nc3cccc(C(F)(F)F)c3)c3ccccc3n2)cc1)c1cccc([N+](=O)[O-])c1	-5	-2	37	-18	2	-18	.	.	.	.
Cc1cccc(NC(=O)COC(=O)c2cc3ccccc3oc2=O)c1	-6	2	26	-6	5	-3	.	.	.	.
O=C(NCCc1ccc(O)cc1)c1[nH]c(C(F)(F)F)nc1-c1ccccc1	.	92*	.	.	69*	.	94*	8	90*	10
Nc1nc(N)c(N=O)c(Nc2cccc(Cl)c2)n1	.	68*	.	.	-16	.	128*	48*	53*	-5
CCCN1CCC(=O)N([C@H](CN=[N+]=[N-])CC(C)C)CC1	-12	10	13	-2	-8	-8	.	.	.	.
COc1ccccc1CNS(=O)(=O)c1cc(C)ccc1OC	-1	12	26	4	-4	-4	.	.	.	.
COc1cc(CNCCc2c[nH]c3ccccc23)ccc1OCc1ccc(F)cc1	11	60*	10	21*	50*	10	54*	30*	52*	49*
Cc1[nH]n(-c2ccccc2)c(=O)c1C=NCCc1ccccc1	-8	59*	23	-5	45	1	91*	0	41	2
CCOc1ccccc1C=NNC(=O)C1CC1	.	1	.	.	-10	.	.	.	.	.
CCOC(=O)C(NCCc1ccccc1F)(NC(C)=O)C(F)(F)F (stereo not drawn)	-14	72*	23	-12	51*	-3	101*	1	88*	0
CN(C[C@H](Cc1ccccc1)N(C[C@H](Cc1cccc2ccccc12)N(CCc1ccccc1)N=O)N=O)N=O	-19	69*!	6	.	-5	-37	46*	1	5	10
